From PubChem
CRFR2-BP antag – antagonists of CRF-BP/CRF-R2 complex, primary screen, cell-based, HEK293, calcium dye fluorescence, uHTS; inhibition, % at 11.8 µM; 0.59% of 350,000 active; CRF-induced calcium fluorescence;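 active = inhibition of the ligand-induced calcium signal above about 50% at the single tested concentration, limit read from the data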
CRFR2-BP ag – agonists of CRF-BP/CRF-R2 complex, primary screen, cell-based, HEK293, calcium dye fluorescence, uHTS | AID 588473, 2011 | activation, % at 13.2 µM | 0.46% of 350,000 active | calcium dye fluorescence (FLIPR); percent of saturating CRF peptide response | CRF-binding protein / CRF receptor 2 complex (human);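 active = activation of at least 50%, plus an integration ratio under a set limit after plate pattern correction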;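 note: plate controls were neutral control wells without compound for no effect and CRF at EC100 for full effect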
RTF Ca sens inh – cardiac RTF calcium sensitivity inhibitors, primary screen, biochemical, IANBD-TnC fluorescence, EC70 calcium; inhibition, % at 7.15 µM; AID 493244, 2011; IANBD-labeled cardiac RTF, Ca2+ fluorescence; Troponin I, cardiac muscle (Homo sapiens) + Troponin T, cardiac muscle (Homo sapiens) + …; 0.12% of 340,000 active;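 active = inhibition above the mean inhibition of all tested compounds plus 3 SD, cut at about 17% in these data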;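 note: assay run at fixed EC70 calcium of 1.6 mM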
cardiac RTF act – cardiac RTF calcium sensitivity activators, primary screen, biochemical, IANBD-TnC fluorescence, EC20 calcium. Troponin I, cardiac muscle (Homo sapiens) + Troponin T, cardiac muscle (Homo sapiens) + …. activation, % at 7.2 µM. IANBD-labeled TnC RTF fluorescence at EC20 calcium; 0% EC20 calcium, 100% full calcium. 0.24% of 340,000 active;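 active = activation above the mean over all tested compounds plus 3 SD, cut at about 30% in these data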;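 note: rise in fluorescence read as greater calcium sensitivity of cardiac thin filaments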
Tn7 DDE FP – inhibitors of Tn7 peptide binding to fibrin DD(E), primary screen, biochemical, fluorescence polarization, human fibrin, Tn7 probe. Fibrinogen beta chain (Homo sapiens), P02675. FP displacement of FITC-Tn7 peptide from fibrin DD(E); 0% = median of compound wells per plate. inhibition, % at 8.3 µM. 0.13% of 370,000 active. AID 720508, 2013;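 active = inhibition above the mean of compounds falling within the control limits plus 3 SD of them, cut at about 14% in these data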;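 note: 0% = plate median of compound wells and 100% = 10 µM Aha-Tn7 peptide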
Target sequence (P02675 whole entry, looked up): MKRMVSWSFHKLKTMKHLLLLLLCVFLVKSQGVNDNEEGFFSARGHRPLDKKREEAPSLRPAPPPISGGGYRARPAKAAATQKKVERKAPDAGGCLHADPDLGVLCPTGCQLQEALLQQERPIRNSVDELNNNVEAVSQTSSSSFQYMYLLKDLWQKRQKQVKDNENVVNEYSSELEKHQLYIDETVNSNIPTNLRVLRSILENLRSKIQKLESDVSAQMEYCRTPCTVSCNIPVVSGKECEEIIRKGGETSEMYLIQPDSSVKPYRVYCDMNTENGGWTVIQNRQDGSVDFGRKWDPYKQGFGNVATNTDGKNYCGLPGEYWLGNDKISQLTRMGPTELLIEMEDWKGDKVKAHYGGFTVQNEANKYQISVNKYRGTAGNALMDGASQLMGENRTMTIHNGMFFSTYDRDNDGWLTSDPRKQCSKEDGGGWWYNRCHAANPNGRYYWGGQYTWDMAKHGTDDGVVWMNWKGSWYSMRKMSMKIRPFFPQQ
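system = human fibrin DD(E) protein | quantity = DD(E) 2 µM final | medium = Tris/NaCl/CaCl2 buffer, pH 7.8 | also added = labelled Tn7 tracer, 0.1 µM | compound dosing = single point at 8.3 µM | timing = compound with protein 10 min, then 3 h after probe, room temperature | signal = FP measurement | benchmarks = Aha-Tn7 high control | repeats = one replicate per compound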
DDE Tn6 FP inh – inhibitors of Tn6 peptide binding to fibrin DD(E), primary screen, biochemical, fluorescence polarization, human fibrin, Tn6 probe. 0.21% of 370,000 active. inhibition, % at 8.3 µM. AID 720509, 2013. Fibrin DD(E) TRITC-Tn6 fluorescence polarization displacement;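 active = inhibition above a per-campaign cutoff: mean of compounds within control limits plus 3 SD, cut at about 15% in these data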;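 note: 0% = median of all compound wells on the plate and 100% = blocking peptide control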
Numbers without * were called inactive; i = inactive; x = no result shown; + = active, no number. In the library only some 1.4% were active in any assay of this set; here they are far more common.

SMILES | CRFR2-BP antag | CRFR2-BP ag | RTF Ca sens inh | cardiac RTF act | Tn7 DDE FP | DDE Tn6 FP inh
Cc1cccc(/C=C2/S/C(=N/N=C3\CC4CCC3(C)C4(C)C)NC2=O)c1 (stereo not given) | 50* | 3 | -3 | 0 | -1 | -9
Cc1ccc2c(CC(=O)Nc3sccc3C(N)=O)coc2c1 | -58 | 95* | -7 | 0 | -5 | -5
NC(=O)COC(=O)c1cccc(NS(=O)(=O)/C=C/c2ccccc2)c1 | -5 | -1 | -8 | -1 | 4 | 9
CC(C)(C)N=Cc1c(O)ccc2oc3c(c12)CCCC3 | -27 | 51* | -9 | -3 | 7 | 0
Cc1cccc(/C(N)=N/OC(=O)COc2ccc(Cl)cc2)c1 | 2 | 0 | 5 | 3 | 5 | -7
CCCCCC[n+]1ccccc1/C=C/c1ccc(N(C)C)cc1 | x | x | x | x | -23 | -4
C#CCN1CC(COc2ccccc2)Oc2cccc(Oc3ccc(C(C)C)cc3)c2S1(=O)=O (stereo not given) | x | x | x | x | 6 | -1
O=C(N/N=C/c1ccccn1)c1cccs1 | 62* | 0 | 3 | 0 | 0 | 2
CCC1CCCCN1S(=O)(=O)c1ccc(C(=O)Nc2nnc(-c3ccccc3Cl)o2)cc1 (stereo not given) | -58 | 126* | -2 | 1 | x | x
Cc1cccc(C(=O)NC(=S)NNC(=O)COc2ccc(Cl)cc2)c1 | -101 | 59* | -9 | -2 | -2 | 6
CCOc1ccc(CCN2C(=S)N([C@@H](Cc3ccc(O)cc3)CN3CCC[C@@H]3CN3C(=S)NC[C@@H]3CC(C)C)C[C@@H]2Cc2ccccc2)cc1 | x | x | x | x | 0 | -8
Cc1c(C(=O)NCc2ccc(F)cc2)sc(=O)n1Cc1ccccc1 | x | x | x | x | -2 | 4
N=c1oc2c3c4c(cc2cc1C(=O)Nc1ccccc1)CCCN4CCC3 | -317 | 271* | i | + | x | x
CCCOC(=O)c1ccc(Oc2cn[nH]c2-c2ccc(OCC)cc2O)cc1 | 107* | -5 | -4 | -3 | -1 | -4
COC(=O)[C@H]1C[C@@]2(C)c3ccccc3N(S(=O)(=O)c3ccccc3)[C@H]2N1 | x | x | x | x | 2 | -3
C[C@@H]1CN([C@@H](C)CO)S(=O)(=O)c2ccc(Br)cc2O[C@H]1CN(C)C(=O)C1CCC1 | 5 | 0 | x | x | 9 | -5
O=C(C1=NN(c2ccccc2)C2C(=O)N(c3cccc(Cl)c3)C(=O)C12)c1ccccc1 (stereo not given) | -137 | 116* | -27 | 47* | 8 | -8
N#CC1(C#N)C(c2ccccc2)OC23CCCCCC2C1(C#N)C(=N)O3 (stereo not given) | -27 | 0 | -20 | -1 | -3 | 4
COc1ccccc1NC(=O)COC(=O)c1ccc2c(=O)n3c(nc2c1)CCC3 | 5 | 0 | x | x | 3 | 2
Cc1ccn2c(CC(C)(C)C)c(-c3ccc(F)cc3)nc2c1 | -16 | -1 | x | x | 3 | -1
CCOC(=O)c1nnn(-c2nonc2N)c1CN(CC)CC | -20 | 3 | 0 | -2 | -1 | 3
COc1ccc([C@@H]2C[C@@H](c3ccccc3)Oc3cc(C)cc(C)c32)cc1 | -9 | 4 | -3 | 0 | 2 | 3
C=C(C)CSc1nc2c(cc1C#N)CCC2 | 64* | -1 | 5 | -5 | -1 | 3
COc1ccc(C(C(=O)NC2CCCC2)N(C(=O)c2ccoc2C)c2ccccc2)cc1 (stereo not given) | 1 | 0 | -3 | -5 | 1 | 2
COc1ccccc1N1C(=O)C2C(C(=O)c3ccccc3)=NN(c3ccc(C)cc3)C2C1=O (stereo not given) | -65 | 91* | x | x | 9 | 3
SMILES | CRFR2-BP antag | CRFR2-BP ag | RTF Ca sens inh | cardiac RTF act | Tn7 DDE FP | DDE Tn6 FP inh
Cc1ccc(S(=O)(=O)N[C@H](C(=O)OCC(=O)N2N=C(c3ccc(Cl)cc3)CC2c2ccco2)C(C)C)cc1 (stereo not given in full) | -63 | 58* | 1 | 5 | 3 | 8
Cn1cc(/C=C2\SC(=S)N(NC(=O)c3ccccc3Cl)C2=O)c2ccccc21 | -118 | 70* | -148 | 74* | -6 | -5
O=c1oc2c(CN3CCN(CCO)CC3)c(O)ccc2cc1-c1ccccn1 | -15 | 71* | 1 | -1 | -3 | -8
Cc1ccc(CSc2nnc(-c3n[nH]c4c3CCC4)n2N)cc1 | x | x | x | x | -6 | -2
N#C/C(=C1\CCCN1)c1nc2ccccc2c(=O)[nH]1 | 68* | -2 | 4 | 3 | -7 | -5
CCOC(=O)c1c[nH]n2c(=S)ncnc12 | 21 | 3 | x | x | -8 | -8
C[C@H]1CN([C@@H](C)CO)C(=O)CCCn2nncc2CO[C@@H]1CN(C)Cc1cccc2c1OCCCO2 | 4 | -1 | x | x | -3 | -3
CCOC(=O)N1Cc2cc3ccccc3nc2C1 | -4 | 0 | x | x | -5 | 2
CCN1CCCc2cc(CN(CCN3CCOCC3)C(=S)Nc3ccc(OC)c(Cl)c3)ccc21 | 7 | 0 | -10 | 0 | -7 | -3
COc1ccc(N=Cc2cc3c(cc2O)OC(N)=C(C#N)C3c2ccccc2)cc1 (stereo not given) | -14 | 19 | -44 | 71* | -7 | -7
Cc1ccccc1Oc1ccc2c(c1)[C@@H]1C[C@H](N(C)C(=O)Nc3cc(Cl)cc(Cl)c3)[C@H]([C@H](C)O)C(=O)N1CC2 | -6 | 2 | -1 | 7 | 5 | 2
COc1cccc(N=Cc2c[nH][nH]c2=O)c1 | 1 | 0 | -8 | 3 | -5 | 1
COc1ccc2nc(N=NC3=C(O)CC(C)(C)CC3=O)sc2c1 | 50* | 0 | 3 | -8 | 1 | -2
CCOC(=O)C(C)(C)N(Cc1ccc(C)cc1)S(=O)(=O)c1ccc(Cl)c([N+](=O)[O-])c1 | 67* | -1 | 13 | 2 | 0 | -1
COC(=O)[C@]12C[C@H](CC(=O)NCC34CC5CC(CC(C5)C3)C4)C(=O)N(Cc3cccc4ccccc34)C1=C[C@H](COCc1ccccc1)O[C@@H]2C | x | x | x | x | -7 | 1
COc1ccc(C#Cc2ccc3c(c2)[C@H]2[C@H](CCN2S(=O)(=O)c2ccccc2F)[C@H](CO)N3C)cc1 | x | x | x | x | 6 | -4
O=C1CCC[C@H]2C[C@H](NCc3cccs3)CC[C@]23CCCN13 | x | x | x | x | 2 | 3
Cc1nc2c(c(=O)c3ccccc3n2C)c(=O)n1C1CCCCCC1 | 4 | 51* | -1 | 8 | 0 | -3
O=C1Cc2ccccc2Sc2ccc(O)cc21 | -57 | 92* | -5 | 3 | -13 | 0
